Drawing on ChEMBL document CHEMBL1773037, “Evaluation of superior BACE1 cleavage sequences containing unnatural amino acids” (Bioorg Med Chem, 2011), this text covers retention time and Activity for 21 molecules.

Calls of active or inactive are those of the source. No cut-off for these calls is given here. Starred links: 1 amine or outer side, 2 acyl side, 3 side chain; linkers in the order of their positions; H or OH if unused. Non-standard residues stand in square brackets, D forms with d. Residues, ends and D or L forms follow the SMILES beside them. X1 = O=C(O)[C@@H]1Cc2ccccc2CN1[C@H](N[*:1])C(=O)[*:2]; 2Thi = N[C@@H](Cc1cccs1)C(=O)O; Cha = N[C@@H](CC1CCCCC1)C(=O)O; Cit = NC(=O)NCCC[C@H](N)C(=O)O; Phg = N[C@H](C(=O)O)c1ccccc1; Nva = CCC[C@H](N)C(=O)O; Abu = CC[C@H](N)C(=O)O

Experiment [1] concerns the target Beta-secretase 1 (Homo sapiens) (UniProt P56817). Nature of the experiment: Activity of recombinant BACE assessed as retention time of substrate by HPLC method.
The target is the same in experiment [2]. Nature of the experiment: Activity of recombinant BACE assessed as substrate cleavage at 300 uM after 3 hrs by HPLC analysis. In outline: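 Individually synthesized, purified substrates at 300 µM in 40 mM AcONa buffer, pH 4.5, 37 °C. rBACE1 used at 60 nM (P1, P4 substrates), 30 nM (P2, P3 substrates) or 10 nM (P1' substrates and the dodecapeptide). Aliquots taken at 0, 1 and 3 h, quenched with 7 M GuHCl, and the decrease in each substrate peak monitored by HPLC.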

Beta-secretase 1 (Homo sapiens), sequence (P56817 whole entry): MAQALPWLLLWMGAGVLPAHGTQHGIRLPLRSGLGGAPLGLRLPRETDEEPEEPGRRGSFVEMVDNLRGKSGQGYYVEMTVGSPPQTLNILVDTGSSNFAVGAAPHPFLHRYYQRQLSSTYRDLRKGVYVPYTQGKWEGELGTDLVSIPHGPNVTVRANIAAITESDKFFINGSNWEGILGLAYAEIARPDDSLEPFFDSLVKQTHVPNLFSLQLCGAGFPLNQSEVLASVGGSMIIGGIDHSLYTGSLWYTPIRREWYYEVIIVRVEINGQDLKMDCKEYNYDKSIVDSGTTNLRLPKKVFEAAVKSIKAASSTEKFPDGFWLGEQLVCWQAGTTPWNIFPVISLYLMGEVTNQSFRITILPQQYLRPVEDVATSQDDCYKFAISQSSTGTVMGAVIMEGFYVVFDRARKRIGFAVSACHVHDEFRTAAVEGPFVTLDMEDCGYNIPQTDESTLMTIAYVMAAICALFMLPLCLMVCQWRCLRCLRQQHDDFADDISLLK

With `CC[C@H](C)[C@H](N)C(=O)N[C@@H](CO)C(=O)N[C@@H](CCC(=O)O)C(=O)N[C@H](C(=O)N[C@@H](CC(N)=O)C(=O)N[C@@H](CC(C)C)C(=O)N[C@@H](CCSC)C(=O)N[C@@H](C)C(=O)N[C@@H](CCC(=O)O)C(=O)N[C@@H](Cc1ccccc1)C(=O)N[C@@H](CCCNC(=N)N)C(=O)N[C@@H](Cc1cnc[nH]1)C(N)=O)C(C)C` (H-ISEVNLMAEFRH-NH2), in experiment [1], the retention time was determined as 0.622 h. For the same molecule, in experiment [2], the result was Active.
Turning to `CC[C@H](C)[C@H](N)C(=O)N[C@@H](CO)C(=O)N[C@@H](CCCNC(N)=O)C(=O)N[C@H](C(=O)N[C@@H](CC(N)=O)C(=O)N[C@@H](CC(C)C)C(=O)N[C@@H](CC(=O)O)C(=O)N[C@@H](C)C(=O)N[C@@H](CCC(=O)O)C(=O)N[C@@H](Cc1ccccc1)C(=O)N[C@@H](CCCNC(=N)N)C(=O)N[C@@H](Cc1cnc[nH]1)C(N)=O)C(C)C` (H-IS[Cit]VNLDAEFRH-NH2), in experiment [1], the retention time came out at 0.474 h. Besides, the result in experiment [2] was Active.
Turning to `CC[C@H](C)[C@H](N)C(=O)N[C@@H](CO)C(=O)N[C@@H](CCC(=O)O)C(=O)N[C@H](C(=O)N[C@@H](Cc1cccs1)C(=O)N[C@@H](CC(C)C)C(=O)N[C@@H](CC(=O)O)C(=O)N[C@@H](C)C(=O)N[C@@H](CCC(=O)O)C(=O)N[C@@H](Cc1ccccc1)C(=O)N[C@@H](CCCNC(=N)N)C(=O)N[C@@H](Cc1cnc[nH]1)C(N)=O)C(C)C` (H-ISEV[2Thi]LDAEFRH-NH2), the retention time in experiment [1] was 0.551 h. The result in experiment [2] was Active.
Take `CC[C@H](NC(=O)[C@H](CC(C)C)NC(=O)[C@H](CC(N)=O)NC(=O)[C@@H](NC(=O)[C@H](CCC(=O)O)NC(=O)[C@H](CO)NC(=O)[C@@H](N)[C@@H](C)CC)C(C)C)C(=O)N[C@@H](C)C(=O)N[C@@H](CCC(=O)O)C(=O)N[C@@H](Cc1ccccc1)C(=O)N[C@@H](CCCNC(=N)N)C(=O)N[C@@H](Cc1cnc[nH]1)C(N)=O` (H-ISEVNL[Abu]AEFRH-NH2): the retention time in experiment [1] was found to be 0.585 h. In experiment [2], the result was Active.
Take `CCC[C@H](NC(=O)[C@H](CCC(=O)O)NC(=O)[C@H](CO)NC(=O)[C@@H](N)[C@@H](C)CC)C(=O)N[C@@H](CC(N)=O)C(=O)N[C@@H](CC(C)C)C(=O)N[C@@H](CC(=O)O)C(=O)N[C@@H](C)C(=O)N[C@@H](CCC(=O)O)C(=O)N[C@@H](Cc1ccccc1)C(=O)N[C@@H](CCCNC(=N)N)C(=O)N[C@@H](Cc1cnc[nH]1)C(N)=O` (H-ISE[Nva]NLDAEFRH-NH2): the retention time in experiment [1] was 0.496 h. Further, in experiment [2], the result was Active.
The like results for `CC[C@H](C)[C@H](N)C(=O)N[C@@H](CO)C(=O)N[C@@H](CCC(=O)O)C(=O)N[C@H](C(=O)N[C@@H](CC(N)=O)C(=O)N[C@@H](CC(C)C)C(=O)N[C@@H](CC(=O)O)C(=O)N[C@@H](C)C(=O)N[C@@H](CCC(=O)O)C(=O)N[C@@H](Cc1ccccc1)C(=O)N[C@@H](CCCNC(=N)N)C(=O)N[C@@H](Cc1cnc[nH]1)C(N)=O)[C@@H](C)CC` (H-ISEINLDAEFRH-NH2) were, in that order, 0.517 h and “Active”.
As to `CC[C@H](C)[C@H](N)C(=O)N[C@@H](CO)C(=O)N[C@@H](CCC(=O)O)C(=O)N[C@H](C(=O)N[C@@H](CC(N)=O)C(=O)N[C@@H](Cc1ccccc1)C(=O)N[C@@H](CC(=O)O)C(=O)N[C@@H](C)C(=O)N[C@@H](CCC(=O)O)C(=O)N[C@@H](Cc1ccccc1)C(=O)N[C@@H](CCCNC(=N)N)C(=O)N[C@@H](Cc1cnc[nH]1)C(N)=O)C(C)C` (H-ISEVNFDAEFRH-NH2), in experiment [1], the retention time was determined as 0.502 h. For the same molecule, in experiment [2], the Activity came out at 50%.
For `CC[C@H](C)[C@H](N)C(=O)N[C@@H](CO)C(=O)N[C@@H](CCC(=O)O)C(=O)N[C@H](C(=O)N[C@@H](CC(N)=O)C(=O)N[C@@H](CCSC)C(=O)N[C@@H](CC(=O)O)C(=O)N[C@@H](C)C(=O)N[C@@H](CCC(=O)O)C(=O)N[C@@H](Cc1ccccc1)C(=O)N[C@@H](CCCNC(=N)N)C(=O)N[C@@H](Cc1cnc[nH]1)C(N)=O)C(C)C` (H-ISEVNMDAEFRH-NH2), the outcome in experiment [2] was Active.
Regarding `CC[C@H](C)[C@H](N)C(=O)N[C@@H](CO)C(=O)N[C@@H](CCC(=O)O)C(=O)N[C@H](C(=O)N[C@@H](CC(N)=O)C(=O)N[C@@H](CC(=O)O)C(=O)N[C@@H](CC(=O)O)C(=O)N[C@@H](C)C(=O)N[C@@H](CCC(=O)O)C(=O)N[C@@H](Cc1ccccc1)C(=O)N[C@@H](CCCNC(=N)N)C(=O)N[C@@H](Cc1cnc[nH]1)C(N)=O)C(C)C` (H-ISEVNDDAEFRH-NH2), the result in experiment [2] was Active.
As for `CC[C@H](C)[C@H](N)C(=O)N[C@@H](CO)C(=O)N[C@@H](CCC(=O)O)C(=O)N[C@H](C(=O)N[C@@H](CC(N)=O)C(=O)N[C@@H](CC(C)C)C(=O)N[C@@H](CC(=O)O)C(=O)N[C@@H](C)C(=O)N[C@@H](CCC(=O)O)C(=O)N[C@@H](Cc1ccccc1)C(=O)N[C@@H](CCCNC(=N)N)C(=O)N[C@@H](Cc1cnc[nH]1)C(N)=O)N1Cc2ccccc2C[C@H]1C(=O)O` (H-ISE[X1]NLDAEFRH-NH2), the retention time in experiment [1] was determined as 0.599 h.
For `CCC[C@H](N)C(=O)N[C@@H](C)C(=O)N[C@@H](CCC(=O)O)C(=O)N[C@@H](Cc1ccccc1)C(=O)N[C@@H](CCCNC(=N)N)C(=O)N[C@@H](Cc1cnc[nH]1)C(N)=O` (H-[Nva]AEFRH-NH2), in experiment [1], the retention time is 0.269 h.
In the case of `CC[C@H](C)[C@H](N)C(=O)N[C@@H](CO)C(=O)N[C@@H](CCC(=O)O)C(=O)N[C@H](C(=O)N[C@@H](CC(N)=O)C(=O)N[C@@H](Cc1ccc(O)cc1)C(=O)N[C@@H](CC(=O)O)C(=O)N[C@@H](C)C(=O)N[C@@H](CCC(=O)O)C(=O)N[C@@H](Cc1ccccc1)C(=O)N[C@@H](CCCNC(=N)N)C(=O)N[C@@H](Cc1cnc[nH]1)C(N)=O)C(C)C` (H-ISEVNYDAEFRH-NH2), the retention time in experiment [1] was 0.42 h.
On the same count and under the same terms, for `CC[C@H](NC(=O)[C@H](CO)NC(=O)[C@@H](N)[C@@H](C)CC)C(=O)N[C@H](C(=O)N[C@@H](CC(N)=O)C(=O)N[C@@H](CC(C)C)C(=O)N[C@@H](CC(=O)O)C(=O)N[C@@H](C)C(=O)N[C@@H](CCC(=O)O)C(=O)N[C@@H](Cc1ccccc1)C(=O)N[C@@H](CCCNC(=N)N)C(=O)N[C@@H](Cc1cnc[nH]1)C(N)=O)C(C)C` (H-IS[Abu]VNLDAEFRH-NH2) the value was 0.528 h.
Consider `CC[C@H](C)[C@H](N)C(=O)N[C@@H](CO)C(=O)N[C@@H](CCC(=O)O)C(=O)N[C@@H](CC1CCCCC1)C(=O)N[C@@H](CC(N)=O)C(=O)N[C@@H](CC(C)C)C(=O)N[C@@H](CC(=O)O)C(=O)N[C@@H](C)C(=O)N[C@@H](CCC(=O)O)C(=O)N[C@@H](Cc1ccccc1)C(=O)N[C@@H](CCCNC(=N)N)C(=O)N[C@@H](Cc1cnc[nH]1)C(N)=O` (H-ISE[Cha]NLDAEFRH-NH2), for which the retention time in experiment [1] amounted to 0.592 h.
Regarding `CC[C@H](C)[C@H](N)C(=O)N[C@@H](CO)C(=O)N[C@@H](CCC(=O)O)C(=O)N[C@H](C(=O)N[C@@H](CCCCN)C(=O)N[C@@H](CCSC)C(=O)N[C@@H](CC(=O)O)C(=O)N[C@@H](C)C(=O)N[C@@H](CCC(=O)O)C(=O)N[C@@H](Cc1ccccc1)C(=O)N[C@@H](CCCNC(=N)N)C(=O)N[C@@H](Cc1cnc[nH]1)C(N)=O)C(C)C` (H-ISEVKMDAEFRH-NH2), the retention time in experiment [1] was 0.419 h.
Consider `CC[C@H](C)[C@H](N)C(=O)N[C@@H](CO)C(=O)N[C@@H](CCC(=O)O)C(=O)N[C@H](C(=O)N[C@@H](CC(N)=O)C(=O)N[C@H](C(=O)N[C@@H](CC(=O)O)C(=O)N[C@@H](C)C(=O)N[C@@H](CCC(=O)O)C(=O)N[C@@H](Cc1ccccc1)C(=O)N[C@@H](CCCNC(=N)N)C(=O)N[C@@H](Cc1cnc[nH]1)C(N)=O)N1Cc2ccccc2C[C@H]1C(=O)O)C(C)C` (H-ISEVN[X1]DAEFRH-NH2), for which the retention time in experiment [1] stood at 0.502 h.
The same measure, in the same setting: with `CC[C@H](C)[C@H](N)C(=O)N[C@@H](CO)C(=O)N[C@@H](CCC(=O)O)C(=O)N[C@H](C(=O)N[C@@H](CC1CCCCC1)C(=O)N[C@@H](CC(C)C)C(=O)N[C@@H](CC(=O)O)C(=O)N[C@@H](C)C(=O)N[C@@H](CCC(=O)O)C(=O)N[C@@H](Cc1ccccc1)C(=O)N[C@@H](CCCNC(=N)N)C(=O)N[C@@H](Cc1cnc[nH]1)C(N)=O)C(C)C` (H-ISEV[Cha]LDAEFRH-NH2) the figure was 0.616 h; with `CC[C@H](C)[C@H](N)C(=O)N[C@@H](CO)C(=O)N[C@@H](CCC(=O)O)C(=O)N[C@H](C(=O)N[C@@H](CC(N)=O)C(=O)N[C@@H](CC(C)C)C(=O)N[C@H](C(=O)N[C@@H](C)C(=O)N[C@@H](CCC(=O)O)C(=O)N[C@@H](Cc1ccccc1)C(=O)N[C@@H](CCCNC(=N)N)C(=O)N[C@@H](Cc1cnc[nH]1)C(N)=O)c1ccccc1)C(C)C` (H-ISEVNL[Phg]AEFRH-NH2), 0.617 h; with `CC[C@H](C)[C@H](N)C(=O)N[C@@H](CO)C(=O)N[C@@H](CCC(=O)O)C(=O)N[C@H](C(=O)N[C@@H](CC(N)=O)C(=O)N[C@@H](CC(C)C)C(=O)N[C@@H](CC(=O)O)C(=O)N[C@@H](C)C(=O)N[C@@H](CCC(=O)O)C(=O)N[C@@H](Cc1ccccc1)C(=O)N[C@@H](CCCNC(=N)N)C(=O)N[C@@H](Cc1cnc[nH]1)C(N)=O)c1ccccc1` (H-ISE[Phg]NLDAEFRH-NH2), 0.514 h.
In the case of `CC[C@H](C)[C@H](N)C(=O)N[C@@H](CO)C(=O)N[C@@H](CCC(=O)O)C(=O)N[C@H](C(=O)N[C@@H](CC(N)=O)C(=O)N[C@@H](CC(C)C)C(=O)N[C@@H](CCCNC(N)=O)C(=O)N[C@@H](C)C(=O)N[C@@H](CCC(=O)O)C(=O)N[C@@H](Cc1ccccc1)C(=O)N[C@@H](CCCNC(=N)N)C(=O)N[C@@H](Cc1cnc[nH]1)C(N)=O)C(C)C` (H-ISEVNL[Cit]AEFRH-NH2), the retention time in experiment [1] came out at 0.536 h.
Same read-out and setting: with `CC[C@H](C)[C@H](N)C(=O)N[C@@H](CO)C(=O)N[C@@H](CCC(=O)O)C(=O)N[C@@H](Cc1cccs1)C(=O)N[C@@H](CC(N)=O)C(=O)N[C@@H](CC(C)C)C(=O)N[C@@H](CC(=O)O)C(=O)N[C@@H](C)C(=O)N[C@@H](CCC(=O)O)C(=O)N[C@@H](Cc1ccccc1)C(=O)N[C@@H](CCCNC(=N)N)C(=O)N[C@@H](Cc1cnc[nH]1)C(N)=O` (H-ISE[2Thi]NLDAEFRH-NH2) the figure was 0.533 h.
